Measured values as given in ChEMBL document CHEMBL1811845, “Modulation of GABAA-receptors by honokiol and derivatives: subtype selectivity and structure-activity relationship” (J Med Chem, 2011).
pEC50: −log10 of the molar value.

How the values were obtained:
Oocyte = experiment: Modulation of GABA alpha1beta2gamma2s receptor expressed in Xenopus laevis oocytes assessed as potentiation of GABA-induced chloride current at holding potential -70 mV at 300 nM by two-microelectrode voltage clamp technique relative to GABA; format: cell-based
Outline: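 Xenopus oocytes were injected with α1, β2 and γ2s cRNAs mixed 1:1:10 and stored at +18 °C in ND96 at pH 7.4. Chloride current was recorded by two-electrode voltage clamp at -70 mV and ambient temperature. Compound was co-applied with GABA at 3–7% of maximal current, set for each oocyte. Enhancement was calculated as (I(GABA+compound)/IGABA) − 1 with matched DMSO.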

[1] = biological target: T1, Gamma-aminobutyric acid receptor subunit alpha-3/ beta-2 (Homo sapiens, UniProt P34903+P47870); experiment: Modulation of GABA Aalpha3beta2 receptor expressed in Xenopus laevis oocytes assessed as potentiation of GABA-induced chloride current at holding potential -70 mV by two-microelectrode voltage clamp technique; format: cell-based, Oocyte
T1 sequence (P47870 whole entry): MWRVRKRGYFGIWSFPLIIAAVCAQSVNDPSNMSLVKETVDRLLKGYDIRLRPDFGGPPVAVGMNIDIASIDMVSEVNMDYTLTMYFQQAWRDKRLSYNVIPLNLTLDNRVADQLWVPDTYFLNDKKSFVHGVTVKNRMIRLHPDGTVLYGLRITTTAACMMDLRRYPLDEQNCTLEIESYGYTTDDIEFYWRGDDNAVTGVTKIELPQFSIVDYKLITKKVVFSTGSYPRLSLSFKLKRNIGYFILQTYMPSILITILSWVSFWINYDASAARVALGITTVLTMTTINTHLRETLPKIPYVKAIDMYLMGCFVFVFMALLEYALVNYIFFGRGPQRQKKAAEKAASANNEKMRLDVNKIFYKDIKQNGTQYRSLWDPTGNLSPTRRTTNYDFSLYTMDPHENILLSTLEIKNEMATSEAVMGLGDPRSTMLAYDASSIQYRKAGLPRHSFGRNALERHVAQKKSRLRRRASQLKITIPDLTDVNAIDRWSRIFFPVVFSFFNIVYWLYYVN
T1 sequence (P34903 whole entry): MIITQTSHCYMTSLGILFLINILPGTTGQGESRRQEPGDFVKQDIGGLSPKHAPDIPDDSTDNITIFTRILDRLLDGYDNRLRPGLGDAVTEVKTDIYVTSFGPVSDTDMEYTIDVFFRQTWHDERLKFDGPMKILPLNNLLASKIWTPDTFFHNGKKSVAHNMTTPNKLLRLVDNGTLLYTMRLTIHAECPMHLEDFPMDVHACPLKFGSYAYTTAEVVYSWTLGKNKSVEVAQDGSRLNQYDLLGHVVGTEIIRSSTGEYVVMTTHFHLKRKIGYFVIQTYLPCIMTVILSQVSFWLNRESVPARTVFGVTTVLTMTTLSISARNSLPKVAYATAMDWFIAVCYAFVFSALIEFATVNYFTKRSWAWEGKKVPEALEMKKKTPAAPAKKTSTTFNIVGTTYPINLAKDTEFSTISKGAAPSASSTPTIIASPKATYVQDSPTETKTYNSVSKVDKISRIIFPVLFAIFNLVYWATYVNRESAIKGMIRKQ
Outline: (§1)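 Stage V–VI Xenopus oocytes, defolliculated with 2 mg/mL collagenase, injected with α(1, 2, 3 or 5) and β2 cRNAs mixed 1:1, then kept at 18 °C in ND96 (pH 7.4). Enhancement = I(GABA+compound)/IGABA − 1. Curves were Hill-fitted for EC50. Bath DMSO was at most 0.3%, matched in controls.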

[2] = biological target: T2, GABA-A receptor; GABA-A site (alpha1/beta2 interface) (Homo sapiens) (UniProt P14867+P47870); experiment: Modulation of GABA Aalpha1beta2 receptor expressed in Xenopus laevis oocytes assessed as potentiation of GABA-induced chloride current at holding potential -70 mV by two-microelectrode voltage clamp technique relative to GABA; format: cell-based; details: Oocyte
Outline: (§2)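 Oocytes were injected with α1, α2, α3 or α5 plus β2 cRNA at a 1:1 ratio and stored at 18 °C in ND96, pH 7.4. Enhancement was (I(GABA+compound)/IGABA)−1, and concentration-response data were Hill-fitted for EC50 and nH. Matched DMSO was ≤0.3%.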

[3] = biological target: T3, Gamma-aminobutyric acid receptor subunit alpha-5/beta-2 (Homo sapiens, UniProt P31644+P47870); experiment: Modulation of GABA Aalpha5beta2 receptor expressed in Xenopus laevis oocytes assessed as potentiation of GABA-induced chloride current at holding potential -70 mV by two-microelectrode voltage clamp technique; format: cell-based, Oocyte; outline: as §1
T3 sequence (P47870 whole entry): T1 sequence (P47870 whole entry)
T3 sequence (P31644 whole entry): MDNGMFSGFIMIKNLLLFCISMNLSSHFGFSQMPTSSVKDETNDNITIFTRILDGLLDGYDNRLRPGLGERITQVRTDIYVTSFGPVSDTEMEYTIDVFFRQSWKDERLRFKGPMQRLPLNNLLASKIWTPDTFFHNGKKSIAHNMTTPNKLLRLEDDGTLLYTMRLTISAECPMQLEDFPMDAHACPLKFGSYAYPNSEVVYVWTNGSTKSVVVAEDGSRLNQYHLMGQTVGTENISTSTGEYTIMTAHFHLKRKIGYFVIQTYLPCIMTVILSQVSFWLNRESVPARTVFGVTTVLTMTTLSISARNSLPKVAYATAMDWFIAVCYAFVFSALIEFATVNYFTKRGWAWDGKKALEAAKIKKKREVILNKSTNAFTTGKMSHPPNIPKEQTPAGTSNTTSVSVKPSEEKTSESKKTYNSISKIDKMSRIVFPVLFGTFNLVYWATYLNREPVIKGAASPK

[4] = Octanol-water partition coefficient, log P of the compound; format: physicochemical; details: read-out: logP
[5] = biological target: Gamma-aminobutyric acid receptor subunit alpha-2/beta-2 (Homo sapiens) (UniProt P47870+P47869); experiment: Modulation of GABA Aalpha2beta2 receptor expressed in Xenopus laevis oocytes assessed as potentiation of GABA-induced chloride current at holding potential -70 mV by two-microelectrode voltage clamp technique relative to GABA; format: cell-based; details: Oocyte; outline: as §2
[6] = biological target: Gamma-aminobutyric acid receptor subunit alpha-3/ beta-2 (Homo sapiens) (UniProt P47870+P34903); experiment: Modulation of GABA Aalpha3beta2 receptor expressed in Xenopus laevis oocytes assessed as potentiation of GABA-induced chloride current at holding potential -70 mV by two-microelectrode voltage clamp technique relative to GABA; format: cell-based; details: Oocyte; outline: as §2
[7] = biological target: T2, GABA-A receptor; GABA-A site (alpha1/beta2 interface) (Homo sapiens); experiment: Modulation of GABA Aalpha1beta2 receptor expressed in Xenopus laevis oocytes assessed as potentiation of GABA-induced chloride current at holding potential -70 mV at 30 uM by two-microelectrode voltage clamp technique relative to GABA; format: cell-based; details: Oocyte
Outline: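 Single-concentration screen at 30 μM on α1β2 receptors (cRNA 1:1) in Xenopus oocytes. Enhancement was (I(GABA+compound)/IGABA)−1. DMSO was matched in control and test solutions, maximum 0.3% in the bath.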

[8] = biological target: T4, Gamma-aminobutyric acid receptor subunit alpha-2/beta-2 (Homo sapiens, UniProt P47869+P47870); experiment: Modulation of GABA Aalpha2beta2 receptor expressed in Xenopus laevis oocytes assessed as potentiation of GABA-induced chloride current at holding potential -70 mV by two-microelectrode voltage clamp technique; format: cell-based, Oocyte; outline: as §1
T4 sequence (P47870 whole entry): T1 sequence (P47870 whole entry)
T4 sequence (P47869 whole entry): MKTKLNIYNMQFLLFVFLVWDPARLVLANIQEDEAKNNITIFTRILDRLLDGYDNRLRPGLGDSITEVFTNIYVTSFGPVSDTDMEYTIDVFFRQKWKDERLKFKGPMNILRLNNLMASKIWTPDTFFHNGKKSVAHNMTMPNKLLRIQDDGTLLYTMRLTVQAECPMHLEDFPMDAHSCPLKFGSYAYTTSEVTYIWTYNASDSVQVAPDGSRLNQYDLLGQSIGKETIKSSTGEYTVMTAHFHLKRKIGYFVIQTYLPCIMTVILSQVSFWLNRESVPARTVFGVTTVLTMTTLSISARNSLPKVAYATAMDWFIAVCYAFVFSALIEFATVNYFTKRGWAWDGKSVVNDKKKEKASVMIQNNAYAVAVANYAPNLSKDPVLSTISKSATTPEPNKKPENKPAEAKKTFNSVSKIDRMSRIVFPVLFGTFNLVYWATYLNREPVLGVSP

[9] = biological target: Gamma-aminobutyric acid receptor subunit alpha-5/beta-2 (Homo sapiens) (UniProt P47870+P31644); experiment: Modulation of GABA Aalpha5beta2 receptor expressed in Xenopus laevis oocytes assessed as potentiation of GABA-induced chloride current at holding potential -70 mV by two-microelectrode voltage clamp technique relative to GABA; format: cell-based; details: Oocyte; outline: as §2
[10] = biological target: T5, GABA-A receptor; GABA-A site (alpha1/beta2 interface) (Homo sapiens, UniProt P14867+P47870); experiment: Modulation of GABA Aalpha1beta2 receptor expressed in Xenopus laevis oocytes assessed as potentiation of GABA-induced chloride current at holding potential -70 mV by two-microelectrode voltage clamp technique; format: cell-based, Oocyte; outline: as §1
T5 sequence (P14867 whole entry): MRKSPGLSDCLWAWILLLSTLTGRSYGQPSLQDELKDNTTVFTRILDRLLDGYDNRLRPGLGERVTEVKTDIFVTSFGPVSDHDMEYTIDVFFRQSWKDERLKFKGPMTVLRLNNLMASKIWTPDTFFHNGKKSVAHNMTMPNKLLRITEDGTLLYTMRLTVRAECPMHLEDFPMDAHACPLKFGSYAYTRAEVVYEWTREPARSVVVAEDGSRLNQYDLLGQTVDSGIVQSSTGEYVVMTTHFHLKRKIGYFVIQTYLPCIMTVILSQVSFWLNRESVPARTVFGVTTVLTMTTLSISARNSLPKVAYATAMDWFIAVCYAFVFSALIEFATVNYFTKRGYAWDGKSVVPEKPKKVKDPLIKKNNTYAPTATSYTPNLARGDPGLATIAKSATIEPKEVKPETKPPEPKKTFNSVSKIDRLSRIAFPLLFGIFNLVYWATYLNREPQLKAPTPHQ
T5 sequence (P47870 whole entry): T1 sequence (P47870 whole entry)

Compound	Activity (Oocyte) [%]	pEC50 [1]	Smax [2] [%]	pEC50 [3]	logP [4]	Smax [5] [%]	Smax [6] [%]	Activity [7] [%]	pEC50 [8]	Smax [9] [%]	pEC50 [10]
CN1C(=O)CN=C(c2ccccc2)c2cc(Cl)ccc21	104										
C=CCc1cc(NC(C)=O)c(O)c(-c2ccc(OC)c(CC=C)c2)c1		5.05	2600	5.64	4.75	5200	3670	2630	5.10	1010	5.42
CCCc1cc(N)c(O)c(-c2ccc(OC)c(CCC)c2)c1		5.08	2260	5.28	5.38	2980	2380	2020	5.49	1870	5.04
